Laboratory results as given in ChEMBL document CHEMBL4024768, “Discovery and Optimization of Thiazolidinyl and Pyrrolidinyl Derivatives as Inhaled PDE4 Inhibitors for Respiratory Diseases” (J Med Chem, 2017).

Legend:
[1] = Inhibition of PDE4 in human U937 cell lysates assessed as residual cAMP after 2.5 mins by LANCE assay
[2] = Inhibition of PDE4 in human PBMC assessed as reduction in LPS-induced TNFalpha release after 18 hrs by quantitative ELISA
[3] = Protein binding in human plasma at 5 uM after 5 hrs by LC-MS/MS analysis; format: ADME, cell-free; settings: read-out: PPB (converted)
[4] = Apparent permeability across apical to basolateral side in human Caco2 cells at 10 uM after 2 hrs by LC-MS/MS analysis; format: ADME, cell-based; settings: Caco-2
[5] = Apparent permeability across basolateral to apical side in human Caco2 cells at 10 uM after 2 hrs by LC-MS/MS analysis; format: ADME, cell-based; settings: Caco-2
[6] = Intrinsic clearance in human liver microsomes at 1 uM measured after 60 mins in presence NADPH by LC-MS/MS analysis; format: ADME, microsome; settings: read-out: CLH
Method in brief: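 Compound at 1 μM with human liver microsomes (0.8 mg protein/mL) in Dulbecco's buffer pH 7.4, 1 mM NADPH, 37 °C, in duplicate. Sampled at 0, 5, 10, 20, 30 and 60 min, quenched with ice-cold acetonitrile, and unchanged compound measured by LC−MS/MS. No-NADPH controls; midazolam (1 μM) as phase I control.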

[7] = Intrinsic clearance in human hepatocytes assessed per million cells at 1 uM measured after 90 mins by LC-MS/MS analysis; format: ADME, cell-based, Hepatocyte; settings: read-out: CLH
Method in brief: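 Compound at 1 μM with hepatocytes (1 million cells/mL) in Leibovitz L-15 at 37 °C, in duplicate. Sampled at 0, 10, 20, 30, 60 and 90 min, quenched with ice-cold acetonitrile, centrifuged, and unchanged compound measured by LC−MS/MS. Included 7-ethoxycoumarin and 7-hydroxycoumarin activity controls and cell-free medium controls.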

[8] = Metabolic stability in human lung S9 fraction assessed as compound remaining at 1 uM measured after 60 mins in presence of NADPH by LC-MS/MS analysis; format: ADME; settings: read-out: Stability
[9] = Metabolic stability in human plasma assessed as compound remaining at 1 uM measured after 60 mins in presence of NADPH by LC-MS/MS analysis; format: ADME, cell-free; settings: read-out: Stability
[10] = test system: Rattus norvegicus; assay: Anti-inflammatory activity in OVA-induced airway inflammation Brown Norway rat model assessed inhibition of eosinophils recruitment in bronchoalveolar lavage fluid administered intratracheally as powder formulation 2 hrs before aerosolized OVA challenge measured at 24 hrs post aerosolized OVA challenge; format: functional
Method in brief: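 Male Brown Norway rats sensitized i.p. with OVA (1 mg/rat) plus Al(OH)3 (100 mg/rat) in saline on 3 consecutive days. Challenged 2–3 weeks later with nose-only 1% OVA aerosol for 30 min. Lactose-blended dry powder (10 mg/kg total powder) insufflated intratracheally; dose taken from needle weight difference. BAL with 3 × 4 mL HBSS/EDTA/HEPES at 24 h; total and differential counts by automated counter. ED50 from fitted dose–response curve.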

CN(C)C(=O)c1cccc(S(=O)(=O)N2CCC[C@@H](C(=O)O[C@@H](Cc3c(Cl)c[n+]([O-])cc3Cl)c3ccc(OC(F)F)c(OCC4CC4)c3)C2)c1 (relative stereo)
IC50 [1]: 0.031 nM
IC50 [2]: 0.12 nM

O=C(O[C@@H](Cc1c(Cl)c[n+]([O-])cc1Cl)c1ccc(OC(F)F)c(OCC2CC2)c1)c1cccn1S(=O)(=O)c1ccccc1
IC50 [1]: 0.825 nM

COc1ccc(S(=O)(=O)N2CCC[C@H]2C(=O)O[C@@H](Cc2c(Cl)c[n+]([O-])cc2Cl)c2ccc(OC(F)F)c(OCC3CC3)c2)cc1OC (relative stereo)
IC50 [1]: 0.0324 nM
IC50 [2]: 0.36 nM

Cn1cnc(S(=O)(=O)N2CCS[C@H]2C(=O)O[C@@H](Cc2c(Cl)c[n+]([O-])cc2Cl)c2ccc(OC(F)F)c(OCC3CC3)c2)c1
fraction unbound at 5 h, 5 µM [3]: 0.015
IC50 [1]: 0.02 nM
IC50 [2]: 0.028 nM
Papp A→B at 2 h, 10 µM [4]: 0.22 ×10⁻⁶ cm/s
Papp B→A at 2 h, 10 µM [5]: 3.95 ×10⁻⁶ cm/s
microsomal CLint at 1 µM [6]: 281 µL/min/mg
hepatocyte CLint at 1 µM [7]: 66.9 µL/min/1e6 cells
remaining at 1 h, 1 µM [8]: 77.7%
remaining at 1 h, 1 µM [9]: 101%

O=C(c1ccccc1)c1ccsc1C(=O)O[C@@H](Cc1c(Cl)c[n+]([O-])cc1Cl)c1ccc(OC(F)F)c(OCC2CC2)c1
IC50 [1]: 0.32 nM

CN(C)C(=O)c1cccc(S(=O)(=O)N2CCS[C@@H]2C(=O)O[C@H](Cc2c(Cl)c[n+]([O-])cc2Cl)c2ccc(OC(F)F)c(OCC3CC3)c2)c1
IC50 [1]: 6.4 nM

COc1ccc(S(=O)(=O)N2CCS[C@H]2C(=O)O[C@@H](Cc2c(Cl)c[n+]([O-])cc2Cl)c2ccc(OC(F)F)c(OCC3CC3)c2)cc1C(=O)N(C)C (relative stereo)
fraction unbound at 5 h, 5 µM [3]: 0.0017
IC50 [1]: 0.026 nM
IC50 [2]: 0.022 nM
Papp A→B at 2 h, 10 µM [4]: 0.23 ×10⁻⁶ cm/s
Papp B→A at 2 h, 10 µM [5]: 7.67 ×10⁻⁶ cm/s
microsomal CLint at 1 µM [6]: 360 µL/min/mg
hepatocyte CLint at 1 µM [7]: 47.6 µL/min/1e6 cells
remaining at 1 h, 1 µM [8]: 71.2%
remaining at 1 h, 1 µM [9]: 98.8%

CN(C)C(=O)c1cccc(S(=O)(=O)N2CCS[C@H]2C(=O)O[C@@H](Cc2c(Cl)c[n+]([O-])cc2Cl)c2ccc(OC(F)F)c(OC3CCCC3)c2)c1 (relative stereo)
IC50 [1]: 0.021 nM
IC50 [2]: 0.04 nM

CCCC1O[C@@H]2C[C@H]3[C@@H]4CCC5=CC(=O)C=C[C@]5(C)[C@H]4[C@@H](O)C[C@]3(C)[C@]2(C(=O)CO)O1 (some centres not stated) [BUDESONIDE]
inhibition [10]: Dose-dependent effect
ED50 ([10]; inhaled or nasal): 0.04 µmol/kg

O=C(O[C@@H](Cc1c(Cl)c[n+]([O-])cc1Cl)c1ccc(OC(F)F)c(OCC2CC2)c1)c1ccccc1
IC50 [1]: 0.072 nM

CN(C)C(=O)c1cccc(S(=O)(=O)N2CCCC[C@H]2C(=O)O[C@@H](Cc2c(Cl)c[n+]([O-])cc2Cl)c2ccc(OC(F)F)c(OCC3CC3)c2)c1 (relative stereo)
fraction unbound at 5 h, 5 µM [3]: 0.0012
IC50 [1]: 0.056 nM
IC50 [2]: 0.012 nM
Papp A→B at 2 h, 10 µM [4]: 21.7 ×10⁻⁶ cm/s
Papp B→A at 2 h, 10 µM [5]: 73.4 ×10⁻⁶ cm/s
microsomal CLint at 1 µM [6]: 363 µL/min/mg
hepatocyte CLint at 1 µM [7]: 64.6 µL/min/1e6 cells
remaining at 1 h, 1 µM [8]: 72.5%
remaining at 1 h, 1 µM [9]: 104%

COc1ccc(S(=O)(=O)N2CCS[C@H]2C(=O)O[C@@H](Cc2c(Cl)c[n+]([O-])cc2Cl)c2ccc(OC(F)F)c(OCC3CC3)c2)cc1OC (relative stereo)
fraction unbound at 5 h, 5 µM [3]: 0.004
IC50 [1]: 0.041 nM
IC50 [2]: 0.057 nM
Papp A→B at 2 h, 10 µM [4]: 0.25 ×10⁻⁶ cm/s
Papp B→A at 2 h, 10 µM [5]: 0.82 ×10⁻⁶ cm/s
microsomal CLint at 1 µM [6]: 200 µL/min/mg
hepatocyte CLint at 1 µM [7]: 53.8 µL/min/1e6 cells
remaining at 1 h, 1 µM [8]: 50.7%
remaining at 1 h, 1 µM [9]: 101%

Cc1cc(S(=O)(=O)N2CCS[C@H]2C(=O)O[C@@H](Cc2c(Cl)c[n+]([O-])cc2Cl)c2ccc(OC(F)F)c(OCC3CC3)c2)c(C)s1 (relative stereo)
IC50 [1]: 0.176 nM
IC50 [2]: 0.17 nM

CN(C)C(=O)c1cccc(S(=O)(=O)N2CCS[C@H]2C(=O)O)c1
IC50 [2]: > 1000 nM

O=C(O[C@@H](Cc1c(Cl)c[n+]([O-])cc1Cl)c1ccc(OC(F)F)c(OCC2CC2)c1)[C@@H]1SCCN1S(=O)(=O)c1cccnc1 (relative stereo)
IC50 [1]: 0.061 nM
IC50 [2]: 0.07 nM

O=C(O[C@@H](Cc1c(Cl)c[n+]([O-])cc1Cl)c1ccc(OC(F)F)c(OCC2CC2)c1)[C@@H]1CCCCN1S(=O)(=O)c1ccccc1 (relative stereo)
IC50 [1]: 0.094 nM
IC50 [2]: 0.203 nM

CS(=O)(=O)N1CCC[C@H]1C(=O)O[C@@H](Cc1c(Cl)c[n+]([O-])cc1Cl)c1ccc(OC(F)F)c(OCC2CC2)c1 (relative stereo)
IC50 [1]: 0.504 nM
IC50 [2]: 4.2 nM
